This note sets out measurements from ChEMBL document CHEMBL1151813, “Synthesis and cytotoxicity of bidesmosidic betulin and betulinic acid saponins” (J Nat Prod, 2009).

Structures are written as SMILES.

Test [1] has as its system A549. The experiment in a line: Cytotoxicity against human A549 cells after 48 hrs. It counts as functional, cell-based. The note with it: A549, 48 h. An outline of the steps:
(§1)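 Cells grown in MEM (Earle's salts, L-glutamine) with 10% FBS, vitamins, amino acids, pyruvate, penicillin/streptomycin at 37 °C, 5% CO2. 5 × 10³ cells/well adhered 16 h, then increasing concentrations in DMSO (final 0.5% v/v) for 48 h. Resazurin fluorescence read at ex 530/em 590 nm; survival vs control wells after blank subtraction. Three experiments in triplicate; IC50 as mean ± standard deviation.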

Test [2] deals with DLD-1. The experiment in a line: Cytotoxicity against human DLD1 cells after 48 hrs. It counts as functional, cell-based. The note with it: DLD-1, 48 h. A digest of the protocol:
as §1

In test [3] the test system is MCF7. Description: Cytotoxicity against human MCF7 cells after 48 hrs. It counts as functional, cell-based. The note with it: MCF7, 48 h. A digest of the protocol:
as §1

Test [4] deals with PC-3. Description: Cytotoxicity against human PC3 cells after 48 hrs. It counts as functional, cell-based. To be noted: PC-3, 48 h. An outline of the steps:
as §1

Test [5] in a line: Cytotoxicity against human WS1 cells after 48 hrs. It is filed as cell-based. To be noted: WS1, 48 h.

What is called IC50 is the midpoint of a concentration-inhibition curve. `C=C(C)[C@@H]1CC[C@]2(CO)CC[C@]3(C)[C@H](CC[C@@H]4[C@@]5(C)CC[C@H](O)C(C)(C)[C@@H]5CC[C@]43C)[C@@H]12` [BETULIN]: the 50% inhibitory concentration (IC50) in test [1] was 3.8 µM; in test [2], 6.6 µM; in test [3] it was 23.3 µM; in test [4], 17.9 µM; in test [5], 3.6 µM.
The matching figures for `C=C(C)[C@@H]1CC[C@]2(CO[C@@H]3O[C@H](CO)[C@@H](O)[C@H](O)[C@H]3O)CC[C@]3(C)[C@H](CC[C@@H]4[C@@]5(C)CC[C@H](O[C@@H]6OC[C@H](O)[C@H](O)[C@H]6O)C(C)(C)[C@@H]5CC[C@]43C)[C@@H]12`: over 100 µM, 19 µM, 9.5 µM, 5.3 µM and 4.5 µM.
With `C=C(C)[C@@H]1CC[C@]2(C(=O)O[C@@H]3O[C@@H](C)[C@H](O)[C@@H](O)[C@H]3O)CC[C@]3(C)[C@H](CC[C@@H]4[C@@]5(C)CC[C@H](O[C@@H]6O[C@@H](C)[C@H](O)[C@@H](O)[C@H]6O)C(C)(C)[C@@H]5CC[C@]43C)[C@@H]12`, the half-maximal inhibitory concentration (IC50) in test [1] amounted to 7.2 µM; in test [2] it was 7.3 µM; in test [3] it was 6 µM; in test [4], 7.2 µM; in test [5] it was 4.9 µM.
As to `C=C(C)[C@@H]1CC[C@]2(C(=O)O)CC[C@]3(C)[C@H](CC[C@@H]4[C@@]5(C)CC[C@H](O)C(C)(C)[C@@H]5CC[C@]43C)[C@@H]12` [BETULINIC ACID], the IC50 was 10.3 µM in test [1]; 15 µM in test [2]; 41 µM in test [3]; 40 µM in test [4]; 12 µM in test [5].
Regarding `COc1cc([C@@H]2c3cc4c(cc3[C@@H](O[C@@H]3O[C@@H]5CO[C@@H](C)O[C@H]5[C@H](O)[C@H]3O)[C@H]3COC(=O)[C@H]23)OCO4)cc(OC)c1O` [ETOPOSIDE], the 50% inhibitory concentration (IC50) in test [1] stood at 1.2 µM; in test [2], 27 µM; in test [3], 0.7 µM; in test [4] it was 1.7 µM; in test [5] it was 34 µM.
Regarding `C=C(C)[C@@H]1CC[C@]2(CO[C@@H]3O[C@H](CO)[C@@H](O)[C@H](O)[C@H]3O)CC[C@]3(C)[C@H](CC[C@@H]4[C@@]5(C)CC[C@H](O[C@@H]6O[C@@H](C)[C@H](O)[C@@H](O)[C@H]6O)C(C)(C)[C@@H]5CC[C@]43C)[C@@H]12`, the IC50 in test [1] is 16.8 µM; in test [2] it was 10.6 µM; in test [3] it was 9 µM; in test [4], 6.9 µM; in test [5], 5.3 µM.
On to `C=C(C)[C@@H]1CC[C@]2(CO[C@@H]3O[C@@H](C)[C@H](O)[C@@H](O)[C@H]3O)CC[C@]3(C)[C@H](CC[C@@H]4[C@@]5(C)CC[C@H](O[C@@H]6O[C@@H](C)[C@H](O)[C@@H](O)[C@H]6O)C(C)(C)[C@@H]5CC[C@]43C)[C@@H]12`, for which the IC50 in test [1] was found to be 1.9 µM; in test [2], 1.9 µM; in test [3], 1.7 µM; in test [4], 1.8 µM; in test [5] it was 1.3 µM.
Consider `C=C(C)[C@@H]1CC[C@]2(C(=O)O[C@@H]3O[C@H](CO)[C@@H](O)[C@H](O)[C@H]3O)CC[C@]3(C)[C@H](CC[C@@H]4[C@@]5(C)CC[C@H](O[C@@H]6O[C@@H](C)[C@H](O)[C@@H](O)[C@H]6O)C(C)(C)[C@@H]5CC[C@]43C)[C@@H]12`, for which the IC50 worked out at 23 µM in test [1]; 11 µM in test [2]; 5.7 µM in test [3]; 11.2 µM in test [4]; 9 µM in test [5].
`C=C(C)[C@@H]1CC[C@]2(CO[C@@H]3O[C@H](CO)[C@@H](O)[C@H](O)[C@H]3O)CC[C@]3(C)[C@H](CC[C@@H]4[C@@]5(C)CC[C@H](O)C(C)(C)[C@@H]5CC[C@]43C)[C@@H]12`: the half-inhibitory concentration (IC50) in test [1], in test [2], in test [3], in test [4] and in test [5] was over 100 µM each time.
Consider `C=C(C)[C@@H]1CC[C@]2(C(=O)O[C@@H]3O[C@H](CO)[C@@H](O)[C@H](O)[C@H]3O)CC[C@]3(C)[C@H](CC[C@@H]4[C@@]5(C)CC[C@H](O[C@@H]6O[C@H](CO)[C@@H](O)[C@H](O)[C@H]6O)C(C)(C)[C@@H]5CC[C@]43C)[C@@H]12`, for which the half-inhibitory concentration (IC50) in test [1] is over 100 µM; in test [2], over 100 µM; in test [3], 20 µM; in test [4], 66 µM; in test [5] it was 35 µM.
Turning to `C=C(C)[C@@H]1CC[C@]2(CO[C@@H]3O[C@H](CO)[C@@H](O)[C@H](O)[C@H]3O)CC[C@]3(C)[C@H](CC[C@@H]4[C@@]5(C)CC[C@H](O[C@@H]6O[C@H](CO)[C@@H](O)[C@H](O)[C@H]6O)C(C)(C)[C@@H]5CC[C@]43C)[C@@H]12`, the IC50 is over 100 µM in test [1]; 27 µM in test [2]; 14.5 µM in test [3]; over 100 µM in test [4]; 20 µM in test [5].
Consider `C=C(C)[C@@H]1CC[C@]2(C(=O)O[C@@H]3O[C@H](CO)[C@@H](O)[C@H](O)[C@H]3O)CC[C@]3(C)[C@H](CC[C@@H]4[C@@]5(C)CC[C@H](O[C@@H]6OC[C@H](O)[C@H](O)[C@H]6O)C(C)(C)[C@@H]5CC[C@]43C)[C@@H]12`, for which the IC50 in test [1] stood at 76 µM; in test [2] it was 60 µM; in test [3], 23 µM; in test [4], 68 µM; in test [5], 50 µM.
For the compound `C=C(C)[C@@H]1CC[C@]2(C(=O)O[C@@H]3O[C@H](CO)[C@@H](O)[C@H](O)[C@H]3O)CC[C@]3(C)[C@H](CC[C@@H]4[C@@]5(C)CC[C@H](O)C(C)(C)[C@@H]5CC[C@]43C)[C@@H]12`, the IC50 in test [1], in test [2], in test [3], in test [4] and in test [5] was over 100 µM in each case.
